Strand notation (5' to 3'): a small letter for the sugar, then the base; units joined by * are phosphorothioate-linked, units joined directly phosphodiester-linked; [ ] holds rarer units or linkages, { } end groups; capitals alone tell only the bases. d = 2'-deoxy (DNA)
Legend:
LRP-1 [1] = target: LRP-1 (Mus musculus, UniProt Q91ZX7); experiment: Inhibition by RAP of brain-to-blood efflux of i.c.v. I-Aβ42; format: in vivo; details: n = 9/group
LRP-1 [2] = experiment: Immunohistochemistry of LRP-1 in isolated mouse brain microvessels; format: cell-based; details: isolated MBMs, 10 μg/mL, 24 h; buffer = 100%; n = 5-6 slides/group
Summary of the method: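 Cerebral cortices from 10–12 adult male CD-1 mice, meninges removed, were homogenised in cold HEPES/dextran stock buffer. Microvessels were isolated by nylon-mesh filtration and dextran centrifugation, then kept in incubation buffer pH 7.4. They were exposed to buffer, random antisense or antisense cocktail (10 μg/mL) for 24 h. Vessels were heat-fixed, fixed in 3.7% formaldehyde and Triton-permeabilised, then stained overnight at 4°C with anti-LRP-1 antibody (10 μg/mL). Mean fluorescence was measured from 5–6 […]/group.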

[3] = test system: primary mouse BMEC monolayers; experiment: Transport; format: cell-based; details: 1 μg/mL unlabeled Aβ42 added to abluminal chamber; n = 13-15/group
Summary of the method: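 Primary mouse brain endothelial cells were isolated by enzyme digestion and Percoll gradient. They were seeded at 4 × 10^4 cells/insert on fibronectin/collagen IV-coated 0.33 cm2, 0.4 μm polyester Transwells and grown to confluence (~3 days) in DMEM/F-12 with 20% plasma-derived serum, bFGF and 500 nM hydrocortisone. Assays ran in HEPES buffer pH 7.4 with 1% BSA. Radio-iodinated Aβ42 (1 × 10^6 cpm/mL) was placed in the loading chamber, with or without unlabelled Aβ42 (1 μg/mL). TCA-precipitable counts were used to give clearance and membrane-corrected permeability (cm/min).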

[4] = Saturability of brain uptake for cocktail ODNs; format: in vivo; details: 10 μg/mouse unlabeled PS-ODN i.v., brain/serum ratio at 30 min; n = 8-9/group
Summary of the method: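 Labelled 19mer or 23mer (5 × 10^5 cpm/200 μl lactated Ringer's–1% BSA) was given i.v. with or without 10 μg/mouse of the corresponding unlabelled phosphorothioate oligonucleotide. Brain and serum were collected 30 min after injection. Results were expressed as brain/serum ratios.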

[5] = In vivo brain-to-blood efflux rate of i.c.v. P-Olg; design: species or system mouse; details: after i.c.v. injection, 5 × 10^3 cpm/μl, 2-20 min; n = 2-3 mice/time point
Summary of the method: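 Oligonucleotide was kinase-labelled, ethanol-precipitated, stored at −70°C and used within 48 h. After i.c.v. injection into anaesthetised mice, animals were decapitated at 2, 5, 10 or 20 min and brain radioactivity counted. The t = 0 level came from urethane-overdosed mice. Log % injected dose was plotted against time, and the slope (efflux rate) was obtained by linear regression. n = 2–3 mice/time point.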

Sequence of LRP-1 (Mus musculus, UniProt Q91ZX7) (Q91ZX7 20-4545): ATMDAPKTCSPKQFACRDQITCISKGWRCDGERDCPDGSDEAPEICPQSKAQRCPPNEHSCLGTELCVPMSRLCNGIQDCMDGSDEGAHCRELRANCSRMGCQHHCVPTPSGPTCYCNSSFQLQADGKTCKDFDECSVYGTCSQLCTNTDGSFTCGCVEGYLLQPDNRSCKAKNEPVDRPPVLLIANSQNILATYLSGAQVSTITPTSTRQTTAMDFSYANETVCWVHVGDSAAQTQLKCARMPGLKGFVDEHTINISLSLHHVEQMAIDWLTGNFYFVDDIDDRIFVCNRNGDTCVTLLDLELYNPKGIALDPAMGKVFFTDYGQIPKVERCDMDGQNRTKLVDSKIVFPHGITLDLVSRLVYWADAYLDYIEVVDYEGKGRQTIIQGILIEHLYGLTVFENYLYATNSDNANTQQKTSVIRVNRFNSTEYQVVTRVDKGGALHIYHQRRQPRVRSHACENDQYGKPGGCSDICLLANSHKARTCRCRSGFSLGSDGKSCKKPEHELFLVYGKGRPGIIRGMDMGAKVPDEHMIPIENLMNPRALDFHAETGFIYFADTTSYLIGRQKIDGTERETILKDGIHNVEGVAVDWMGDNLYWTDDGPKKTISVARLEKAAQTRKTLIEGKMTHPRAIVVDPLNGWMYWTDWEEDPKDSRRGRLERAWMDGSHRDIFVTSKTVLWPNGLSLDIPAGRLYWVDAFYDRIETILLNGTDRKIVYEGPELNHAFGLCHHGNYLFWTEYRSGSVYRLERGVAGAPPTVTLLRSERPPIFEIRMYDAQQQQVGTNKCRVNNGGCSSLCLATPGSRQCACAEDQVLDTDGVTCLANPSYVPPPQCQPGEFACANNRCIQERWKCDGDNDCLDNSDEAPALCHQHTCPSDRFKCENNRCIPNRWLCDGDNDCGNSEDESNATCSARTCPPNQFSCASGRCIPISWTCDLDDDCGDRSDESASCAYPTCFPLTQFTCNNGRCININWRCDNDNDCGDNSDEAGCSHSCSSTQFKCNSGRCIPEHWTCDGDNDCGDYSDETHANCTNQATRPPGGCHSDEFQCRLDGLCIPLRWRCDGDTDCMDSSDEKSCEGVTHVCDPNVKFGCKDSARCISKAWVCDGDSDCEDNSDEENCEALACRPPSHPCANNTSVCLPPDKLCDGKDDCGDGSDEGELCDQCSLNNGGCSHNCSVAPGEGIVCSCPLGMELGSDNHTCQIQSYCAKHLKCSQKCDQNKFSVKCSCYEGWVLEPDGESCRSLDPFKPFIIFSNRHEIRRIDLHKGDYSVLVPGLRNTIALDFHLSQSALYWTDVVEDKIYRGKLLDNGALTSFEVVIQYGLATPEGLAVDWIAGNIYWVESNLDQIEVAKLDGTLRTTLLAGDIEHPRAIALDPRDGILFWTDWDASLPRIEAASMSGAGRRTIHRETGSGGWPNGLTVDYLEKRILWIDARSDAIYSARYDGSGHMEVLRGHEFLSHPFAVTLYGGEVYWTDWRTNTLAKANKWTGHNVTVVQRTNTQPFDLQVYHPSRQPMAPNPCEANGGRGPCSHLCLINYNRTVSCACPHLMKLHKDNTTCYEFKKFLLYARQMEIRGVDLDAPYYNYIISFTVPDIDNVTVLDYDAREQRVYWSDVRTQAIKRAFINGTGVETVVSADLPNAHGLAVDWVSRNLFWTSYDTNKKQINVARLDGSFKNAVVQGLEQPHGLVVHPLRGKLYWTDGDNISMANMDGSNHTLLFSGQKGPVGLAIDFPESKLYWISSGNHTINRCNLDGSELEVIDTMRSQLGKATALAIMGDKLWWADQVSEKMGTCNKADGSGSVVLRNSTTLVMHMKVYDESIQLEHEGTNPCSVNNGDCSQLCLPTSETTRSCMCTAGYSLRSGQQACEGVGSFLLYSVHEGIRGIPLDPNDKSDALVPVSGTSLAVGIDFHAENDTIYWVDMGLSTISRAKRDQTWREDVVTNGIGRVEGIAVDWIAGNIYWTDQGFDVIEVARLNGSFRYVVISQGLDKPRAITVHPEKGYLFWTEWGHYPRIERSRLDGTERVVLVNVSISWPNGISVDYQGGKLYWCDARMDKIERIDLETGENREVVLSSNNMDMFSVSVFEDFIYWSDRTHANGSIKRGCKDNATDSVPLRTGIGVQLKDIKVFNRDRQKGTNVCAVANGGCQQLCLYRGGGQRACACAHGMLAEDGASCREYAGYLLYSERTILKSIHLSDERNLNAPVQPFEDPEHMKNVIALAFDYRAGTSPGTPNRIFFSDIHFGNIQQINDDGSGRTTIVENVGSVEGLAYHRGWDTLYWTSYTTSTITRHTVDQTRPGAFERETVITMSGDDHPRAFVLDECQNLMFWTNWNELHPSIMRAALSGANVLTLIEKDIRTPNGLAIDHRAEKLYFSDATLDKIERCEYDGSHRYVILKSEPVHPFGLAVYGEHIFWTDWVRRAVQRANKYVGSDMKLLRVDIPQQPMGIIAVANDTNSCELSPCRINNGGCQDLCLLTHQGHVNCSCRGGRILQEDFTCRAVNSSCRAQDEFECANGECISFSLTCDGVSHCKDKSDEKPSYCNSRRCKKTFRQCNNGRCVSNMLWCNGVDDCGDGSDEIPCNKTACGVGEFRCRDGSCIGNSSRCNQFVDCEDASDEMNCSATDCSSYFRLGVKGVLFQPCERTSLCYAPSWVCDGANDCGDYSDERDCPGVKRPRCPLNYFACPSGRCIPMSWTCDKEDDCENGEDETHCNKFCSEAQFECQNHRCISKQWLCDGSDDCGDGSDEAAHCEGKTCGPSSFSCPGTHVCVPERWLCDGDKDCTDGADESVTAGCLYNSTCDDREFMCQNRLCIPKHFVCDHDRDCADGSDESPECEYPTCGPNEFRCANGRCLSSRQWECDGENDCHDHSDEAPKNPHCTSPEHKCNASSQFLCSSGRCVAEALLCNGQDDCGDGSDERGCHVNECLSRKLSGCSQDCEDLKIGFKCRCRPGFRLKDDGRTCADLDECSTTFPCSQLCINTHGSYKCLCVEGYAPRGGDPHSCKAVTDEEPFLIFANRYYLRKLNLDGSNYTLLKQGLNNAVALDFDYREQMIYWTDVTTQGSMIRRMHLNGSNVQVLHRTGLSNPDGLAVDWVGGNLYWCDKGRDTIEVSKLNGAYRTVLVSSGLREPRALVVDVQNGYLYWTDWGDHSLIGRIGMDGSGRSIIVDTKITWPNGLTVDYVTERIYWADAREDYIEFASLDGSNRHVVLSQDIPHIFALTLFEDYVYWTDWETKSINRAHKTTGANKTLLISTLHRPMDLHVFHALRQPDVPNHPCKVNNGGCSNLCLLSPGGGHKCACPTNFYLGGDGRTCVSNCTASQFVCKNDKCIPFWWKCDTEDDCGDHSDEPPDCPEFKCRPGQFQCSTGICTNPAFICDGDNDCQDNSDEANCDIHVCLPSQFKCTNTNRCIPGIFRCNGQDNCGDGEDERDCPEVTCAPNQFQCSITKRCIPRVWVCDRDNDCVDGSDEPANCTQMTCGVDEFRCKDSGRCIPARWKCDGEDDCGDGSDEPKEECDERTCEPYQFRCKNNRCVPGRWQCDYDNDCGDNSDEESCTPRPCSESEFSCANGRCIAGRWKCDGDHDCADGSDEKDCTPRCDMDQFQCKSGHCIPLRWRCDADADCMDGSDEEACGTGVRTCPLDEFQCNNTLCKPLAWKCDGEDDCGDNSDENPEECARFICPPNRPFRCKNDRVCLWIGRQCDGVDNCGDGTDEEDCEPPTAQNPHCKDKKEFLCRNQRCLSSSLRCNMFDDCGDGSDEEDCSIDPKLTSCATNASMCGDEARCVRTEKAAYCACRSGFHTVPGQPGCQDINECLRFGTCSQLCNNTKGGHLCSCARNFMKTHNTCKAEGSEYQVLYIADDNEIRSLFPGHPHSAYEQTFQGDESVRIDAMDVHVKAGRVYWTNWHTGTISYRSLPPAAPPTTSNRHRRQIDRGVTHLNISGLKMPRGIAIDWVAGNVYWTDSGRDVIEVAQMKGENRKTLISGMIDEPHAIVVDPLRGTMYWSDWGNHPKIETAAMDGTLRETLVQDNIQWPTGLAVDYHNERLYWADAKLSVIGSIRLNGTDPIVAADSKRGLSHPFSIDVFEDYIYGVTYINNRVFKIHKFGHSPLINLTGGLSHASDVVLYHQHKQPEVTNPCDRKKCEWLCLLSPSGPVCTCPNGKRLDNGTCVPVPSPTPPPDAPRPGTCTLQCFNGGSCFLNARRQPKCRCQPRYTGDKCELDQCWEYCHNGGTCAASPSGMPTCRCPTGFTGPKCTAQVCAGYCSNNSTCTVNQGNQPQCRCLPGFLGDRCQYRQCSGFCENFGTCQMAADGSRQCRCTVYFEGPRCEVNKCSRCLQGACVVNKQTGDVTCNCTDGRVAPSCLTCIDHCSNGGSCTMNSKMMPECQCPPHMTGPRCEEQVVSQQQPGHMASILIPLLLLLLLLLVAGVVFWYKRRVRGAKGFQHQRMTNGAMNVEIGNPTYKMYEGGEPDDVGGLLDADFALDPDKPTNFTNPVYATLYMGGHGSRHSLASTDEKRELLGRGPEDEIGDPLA

Row | Substance | brain uptake on co-administration of unlabeled PS-ODN (saturability) [4] | half-time clearance from brain [5] [min] | other results
1 | receptor-associated protein [RAP] |  |  | brain-to-blood efflux of i.c.v. administered I-Aβ42 (LRP-1 [1]): inhibits
2 | random antisense: 21mer (Random) control PS-ODN 5′-(_P=S)GAGAAGGTTGTGTGATCTTCA, no sequence homology with any mouse genes (antisense dG*dA*dG*dA*dA*dG*dG*dT*dT*dG*dT*dG*dT*dG*dA*dT*dC*dT*dT*dC*dA) |  |  | mean fluorescent intensity (LRP-1 immunofluorescence) (LRP-1 [2]): 111.14%
3 | Aβ42: 42 amino acid murine Aβ (Bachem), unlabeled, used as competitor of I-Aβ42 transport |  |  | abluminal-to-luminal transport of I-Aβ42 (saturability) [3]: significantly (p < 0.01) inhibited
4 | P-19mer: 19mer (Anti-LRP1) phosphorothioate ODN 5′-(_P=S)TGATTTGGTCTCTGCAGGC-3′, directed at an LRP-1 coding region (nt 559–541) (antisense dT*dG*dA*dT*dT*dT*dG*dG*dT*dC*dT*dC*dT*dG*dC*dA*dG*dG*dC) | not significantly decreased | 231.5 | 
5 | P-23mer: 23mer (Anti-LRP1) phosphorothioate ODN 5′-(_P=S)GTGTGGGCCGATGCAAACAGCAG-3′, designed to bind the translation start site (nt 442–418) (antisense dG*dT*dG*dT*dG*dG*dG*dC*dC*dG*dA*dT*dG*dC*dA*dA*dA*dC*dA*dG*dC*dA*dG) | significantly decreased | 47.8 | 
